Tested on: Fibroblast
Test: Multiplex assay against human fibroblast
Type: toxicity, cell-based
In short: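 Compound was added to live cells that had been stained at seeding with Hoechst33342, BioTracker Green Microtubule Cytoskeleton Dye, MitoTracker Red and Annexin V Alexa Fluor 680, and imaging followed on a CQ1 microscope at 37°C and 5% CO2. CellPathfinder machine-learning gating divided cells into Hoechst high-intensity objects or normal cells, normal cells into healthy, pyknosed or fragmented nuclei, and pyknosed cells into mitotic or apoptotic. Tubulin, mitochondrial-mass and membrane-permeability phenotypes are per cents of healthy-nucleus cells.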

[1] = 12 h, 1 µM, compound concentration 1 uM, replicate 1
[2] = 12 h, 1 µM, compound concentration 1 uM, replicate 2
[3] = 12 h, 10 µM, compound concentration 10 uM, replicate 1
[4] = 12 h, 10 µM, compound concentration 10 uM, replicate 2
[5] = 24 h, 1 µM, compound concentration 1 uM, replicate 1
[6] = 24 h, 1 µM, compound concentration 1 uM, replicate 2
[7] = 24 h, 10 µM, compound concentration 10 uM, replicate 1
[8] = 24 h, 10 µM, compound concentration 10 uM, replicate 2
[9] = 48 h, 1 µM, compound concentration 1 uM, replicate 1
[10] = 48 h, 1 µM, compound concentration 1 uM, replicate 2
[11] = 48 h, 10 µM, compound concentration 10 uM, replicate 1
[12] = 48 h, 10 µM, compound concentration 10 uM, replicate 2

C[C@H](N)COC(=O)[C@@H](CCCCN)NC(=O)Cc1c(-c2ccc3ccccc3c2)[nH]c2c1ccc1ccccc12
Population Apoptotic (%) [1]: 32% | Population Fragmented Nuclei (%) [1]: 18% | Population Healthy Nuclei (%) [1]: 65% | Population Hoechst High Intensity Objects (%) [1]: 1% | Population Membrane Permeable-Phenotype (%) [1]: 0% | Population Mitochondria Different-Phenotype (%) [1]: 7% | Population Mitotic Cells (%) [1]: 67% | Population Normal (%) [1]: 98% | Population Pyknosed Nuclei (%) [1]: 15% | Population Tubulin-Different-Phenotype (%) [1]: 32% | Total Cell Count [1]: 179 | Population Apoptotic (%) [2]: 50% | Population Fragmented Nuclei (%) [2]: 25% | Population Healthy Nuclei (%) [2]: 51% | Population Hoechst High Intensity Objects (%) [2]: 4% | Population Membrane Permeable-Phenotype (%) [2]: 5% | Population Mitochondria Different-Phenotype (%) [2]: 4% | Population Mitotic Cells (%) [2]: 50% | Population Normal (%) [2]: 95% | Population Pyknosed Nuclei (%) [2]: 23% | Population Tubulin-Different-Phenotype (%) [2]: 36% | Total Cell Count [2]: 170 | Population Apoptotic (%) [3]: 43% | Population Fragmented Nuclei (%) [3]: 13% | Population Healthy Nuclei (%) [3]: 69% | Population Hoechst High Intensity Objects (%) [3]: 2% | Population Membrane Permeable-Phenotype (%) [3]: 1% | Population Mitochondria Different-Phenotype (%) [3]: 8% | Population Mitotic Cells (%) [3]: 56% | Population Normal (%) [3]: 97% | Population Pyknosed Nuclei (%) [3]: 16% | Population Tubulin-Different-Phenotype (%) [3]: 33% | Total Cell Count [3]: 183 | Population Apoptotic (%) [4]: 62% | Population Fragmented Nuclei (%) [4]: 32% | Population Healthy Nuclei (%) [4]: 50% | Population Hoechst High Intensity Objects (%) [4]: 7% | Population Membrane Permeable-Phenotype (%) [4]: 5% | Population Mitochondria Different-Phenotype (%) [4]: 6% | Population Mitotic Cells (%) [4]: 37% | Population Normal (%) [4]: 92% | Population Pyknosed Nuclei (%) [4]: 17% | Population Tubulin-Different-Phenotype (%) [4]: 47% | Total Cell Count [4]: 167 | Population Apoptotic (%) [5]: 53% | Population Fragmented Nuclei (%) [5]: 16% | Population Healthy Nuclei (%) [5]: 66% | Population Hoechst High Intensity Objects (%) [5]: 3% | Population Membrane Permeable-Phenotype (%) [5]: 0% | Population Mitochondria Different-Phenotype (%) [5]: 5% | Population Mitotic Cells (%) [5]: 46% | Population Normal (%) [5]: 96% | Population Pyknosed Nuclei (%) [5]: 17% | Population Tubulin-Different-Phenotype (%) [5]: 30% | Total Cell Count [5]: 179 | Population Apoptotic (%) [6]: 29% | Population Fragmented Nuclei (%) [6]: 25% | Population Healthy Nuclei (%) [6]: 54% | Population Hoechst High Intensity Objects (%) [6]: 7% | Population Membrane Permeable-Phenotype (%) [6]: 3% | Population Mitochondria Different-Phenotype (%) [6]: 7% | Population Mitotic Cells (%) [6]: 70% | Population Normal (%) [6]: 92% | Population Pyknosed Nuclei (%) [6]: 20% | Population Tubulin-Different-Phenotype (%) [6]: 39% | Total Cell Count [6]: 162 | Population Apoptotic (%) [7]: 63% | Population Fragmented Nuclei (%) [7]: 13% | Population Healthy Nuclei (%) [7]: 74% | Population Hoechst High Intensity Objects (%) [7]: 7% | Population Membrane Permeable-Phenotype (%) [7]: 0% | Population Mitochondria Different-Phenotype (%) [7]: 5% | Population Mitotic Cells (%) [7]: 36% | Population Normal (%) [7]: 92% | Population Pyknosed Nuclei (%) [7]: 11% | Population Tubulin-Different-Phenotype (%) [7]: 31% | Total Cell Count [7]: 171 | Population Apoptotic (%) [8]: 50% | Population Fragmented Nuclei (%) [8]: 36% | Population Healthy Nuclei (%) [8]: 50% | Population Hoechst High Intensity Objects (%) [8]: 6% | Population Membrane Permeable-Phenotype (%) [8]: 5% | Population Mitotic Cells (%) [8]: 50% | Population Normal (%) [8]: 93% | Population Pyknosed Nuclei (%) [8]: 13% | Population Tubulin-Different-Phenotype (%) [8]: 54% | Total Cell Count [8]: 159 | Population Apoptotic (%) [9]: 72% | Population Fragmented Nuclei (%) [9]: 21% | Population Healthy Nuclei (%) [9]: 65% | Population Hoechst High Intensity Objects (%) [9]: 5% | Population Membrane Permeable-Phenotype (%) [9]: 0% | Population Mitochondria Different-Phenotype (%) [9]: 7% | Population Mitotic Cells (%) [9]: 27% | Population Normal (%) [9]: 94% | Population Pyknosed Nuclei (%) [9]: 12% | Population Tubulin-Different-Phenotype (%) [9]: 26% | Total Cell Count [9]: 186 | Population Apoptotic (%) [10]: 51% | Population Fragmented Nuclei (%) [10]: 30% | Population Healthy Nuclei (%) [10]: 50% | Population Hoechst High Intensity Objects (%) [10]: 2% | Population Membrane Permeable-Phenotype (%) [10]: 3% | Population Mitochondria Different-Phenotype (%) [10]: 6% | Population Mitotic Cells (%) [10]: 48% | Population Normal (%) [10]: 97% | Population Pyknosed Nuclei (%) [10]: 18% | Population Tubulin-Different-Phenotype (%) [10]: 39% | Total Cell Count [10]: 169 | Population Apoptotic (%) [11]: 46% | Population Fragmented Nuclei (%) [11]: 16% | Population Healthy Nuclei (%) [11]: 68% | Population Hoechst High Intensity Objects (%) [11]: 9% | Population Membrane Permeable-Phenotype (%) [11]: 0% | Population Mitochondria Different-Phenotype (%) [11]: 4% | Population Mitotic Cells (%) [11]: 53% | Population Normal (%) [11]: 90% | Population Pyknosed Nuclei (%) [11]: 15% | Population Tubulin-Different-Phenotype (%) [11]: 35% | Total Cell Count [11]: 185 | Population Apoptotic (%) [12]: 55% | Population Fragmented Nuclei (%) [12]: 36% | Population Healthy Nuclei (%) [12]: 52% | Population Hoechst High Intensity Objects (%) [12]: 5% | Population Membrane Permeable-Phenotype (%) [12]: 7% | Population Mitochondria Different-Phenotype (%) [12]: 8% | Population Mitotic Cells (%) [12]: 44% | Population Normal (%) [12]: 94% | Population Pyknosed Nuclei (%) [12]: 11% | Population Tubulin-Different-Phenotype (%) [12]: 54% | Total Cell Count [12]: 166
